Assay results published in ChEMBL document CHEMBL4152200, “Targeting the entrance channel of NNIBP: Discovery of diarylnicotinamide 1,4-disubstituted 1,2,3-triazoles as novel HIV-1 NNRTIs with high potency against wild-type and E138K mutant virus” (Eur J Med Chem, 2018).

What was measured:
MT4 = test: Cytotoxicity against human MT4 cells assessed as decrease in cell viability after 5 days by MTT assay; assay type: cell-based; conditions: mt4, 120 h
Procedure, shortened: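 Mock-infected MT-4 cells, exponentially growing, seeded with compound in culture medium without virus; run in parallel with the antiviral assay. Viability read spectrophotometrically by MTT reduction five days later.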

[1] = test system: Human immunodeficiency virus 1; test: Antiviral activity against wild-type HIV-1 3B infected in human MT4 cells assessed as inhibition of viral replication after 5 days by MTT assay; assay type: functional, organism-based; conditions: Human immunodeficiency virus 1, 3B, MT4, 120 h
[2] = test system: Human immunodeficiency virus 1; test: Antiviral activity against HIV-1 RES056 harboring reverse transcriptase K103N/Y181C double mutant infected in human MT4 cells assessed as inhibition of viral replication after 5 days by MTT assay; assay type: functional, organism-based; conditions: Human immunodeficiency virus 1, RES056, MT4, 120 h
[3] = Selectivity index, ratio of CC50 for human MT4 cells to EC50 for HIV-1 RES056 harboring reverse transcriptase K103N/Y181C double mutant infected in human MT4 cells; assay type: toxicity, cell-based; conditions: read-out: Ratio CC50/EC50
Procedure, shortened: (§1)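 SI is CC₅₀ divided by EC₅₀, both by MTT after 5 days in MT-4 cells. CC₅₀ comes from mock-infected cultures run in parallel and is the concentration reducing their viability by 50%. EC₅₀ comes from cultures infected with the given mutant strain at 100–300 CCID₅₀.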

[4] = Selectivity index, ratio of CC50 for human MT4 cells to EC50 for wild-type HIV1 3B; assay type: toxicity; conditions: read-out: Ratio CC50/EC50
Procedure, shortened: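 Wild-type HIV-1 IIIB at 100–300 CCID50 added to MT-4 cells with compound, with mock-infected wells in parallel. MTT viability was read at day 5. […] SI = CC50/EC50.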

[5] = Selectivity index, ratio of CC50 for human MT4 cells to EC50 for HIV1 harboring reverse transcriptase K103N mutant; assay type: toxicity; conditions: read-out: Ratio CC50/EC50; procedure, shortened: as §1
[6] = test system: Human immunodeficiency virus 1; test: Antiviral activity against HIV1 harboring reverse transcriptase F227L/V106A double mutant infected in human MT4 cells assessed as inhibition of viral replication after 5 days by MTT assay; assay type: functional, organism-based; conditions: Human immunodeficiency virus 1, MT4, 120 h
[7] = test system: Human immunodeficiency virus 1; test: Antiviral activity against HIV1 harboring reverse transcriptase E138K mutant infected in human MT4 cells assessed as inhibition of viral replication after 5 days by MTT assay; assay type: functional, organism-based; conditions: Human immunodeficiency virus 1, MT4, 120 h
[8] = test system: Human immunodeficiency virus 1; test: Antiviral activity against HIV1 harboring reverse transcriptase Y188L mutant infected in human MT4 cells assessed as inhibition of viral replication after 5 days by MTT assay; assay type: functional, organism-based; conditions: Human immunodeficiency virus 1, MT4, 120 h
Procedure, shortened: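 MT-4 cells in exponential growth, resuspended into wells holding HIV-1 stock (IIIB, RES056 K103N/Y181C, F227L/V106A, L100I, K103N, E138K, Y181C or Y188L) at 100–300 CCID₅₀, or into mock-infected wells. Viability read by MTT reduction to formazan, measured spectrophotometrically 5 days post-infection. EC₅₀ is the concentration giving 50% protection against virus-induced cytotoxicity.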

[9] = Selectivity index, ratio of CC50 for human MT4 cells to EC50 for HIV1 harboring reverse transcriptase Y181C mutant; assay type: toxicity; conditions: read-out: Ratio CC50/EC50; procedure, shortened: as §1
[10] = test system: Human immunodeficiency virus 1; test: Resistance factor, ratio of EC50 for HIV1 harboring reverse transcriptase F227L/V106A mutant to EC50 for wild-type HIV-1 3B; assay type: functional
Procedure, shortened: (§2)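 Resistance fold is EC₅₀ against the mutant strain divided by EC₅₀ against WT IIIB. Both EC₅₀ values come from the 5-day MTT protection assay in MT-4 cells infected with 100–300 CCID₅₀ of virus.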

[11] = test system: Human immunodeficiency virus 1; test: Antiviral activity against HIV1 harboring reverse transcriptase Y181C mutant infected in human MT4 cells assessed as inhibition of viral replication after 5 days by MTT assay; assay type: functional, organism-based; conditions: Human immunodeficiency virus 1, MT4, 120 h
[12] = Selectivity index, ratio of CC50 for human MT4 cells to EC50 for HIV1 harboring reverse transcriptase F227L/V106A mutant; assay type: toxicity; conditions: read-out: Ratio CC50/EC50; procedure, shortened: as §1
[13] = Selectivity index, ratio of CC50 for human MT4 cells to EC50 for HIV1 harboring reverse transcriptase E138K mutant; assay type: toxicity; conditions: read-out: Ratio CC50/EC50; procedure, shortened: as §1
[14] = test system: Human immunodeficiency virus 1; test: Resistance factor, ratio of EC50 for HIV1 harboring reverse transcriptase Y188L mutant to EC50 for wild-type HIV-1 3B; assay type: functional; procedure, shortened: as §2
[15] = test system: Human immunodeficiency virus 1; test: Resistance factor, ratio of EC50 for HIV1 harboring reverse transcriptase E138K mutant to EC50 for wild-type HIV-1 3B; assay type: functional; procedure, shortened: as §2
[16] = test system: Human immunodeficiency virus 1; test: Antiviral activity against HIV1 harboring reverse transcriptase L100I mutant infected in human MT4 cells assessed as inhibition of viral replication after 5 days by MTT assay; assay type: functional, organism-based; conditions: Human immunodeficiency virus 1, MT4, 120 h
[17] = Selectivity index, ratio of CC50 for human MT4 cells to EC50 for HIV1 harboring reverse transcriptase L100I mutant; assay type: toxicity; conditions: read-out: Ratio CC50/EC50; procedure, shortened: as §1
[18] = test system: Human immunodeficiency virus 1; test: Antiviral activity against HIV1 harboring reverse transcriptase K103N mutant infected in human MT4 cells assessed as inhibition of viral replication after 5 days by MTT assay; assay type: functional, organism-based; conditions: Human immunodeficiency virus 1, MT4, 120 h
[19] = test system: Human immunodeficiency virus 1; test: Resistance factor, ratio of EC50 for HIV1 harboring reverse transcriptase K103N mutant to EC50 for wild-type HIV-1 3B; assay type: functional; procedure, shortened: as §2
[20] = Selectivity index, ratio of CC50 for human MT4 cells to EC50 for HIV1 harboring reverse transcriptase Y188L mutant; assay type: toxicity; conditions: read-out: Ratio CC50/EC50; procedure, shortened: as §1
[21] = test system: Human immunodeficiency virus 1; test: Resistance factor, ratio of EC50 for HIV1 harboring reverse transcriptase L100I mutant to EC50 for wild-type HIV-1 3B; assay type: functional; procedure, shortened: as §2
[22] = test system: Human immunodeficiency virus 1; test: Resistance factor, ratio of EC50 for HIV1 harboring reverse transcriptase Y181C mutant to EC50 for wild-type HIV-1 3B; assay type: functional; procedure, shortened: as §2

Compound | CC50 (MT4) | EC50 [1] | EC50 [2] | other results
Cc1cc(C)c(Oc2cc(Nc3ccc(C#N)cc3)ncc2C(=O)NCc2cn(Cc3ccccc3C#N)nn2)c(C)c1 | > 220 µM | 0.039 µM | > 220 µM | –
Cc1cc(C)c(Oc2cc(Nc3ccc(C#N)cc3)ncc2C(=O)NCc2cn(Cc3ccc(F)cc3)nn2)c(C)c1 | ≥ 153 µM | 0.074 µM | > 153 µM | –
Cc1cc(C)c(Oc2cc(Nc3ccc(C#N)cc3)ncc2C(=O)NCc2cn(Cc3ccccc3F)nn2)c(C)c1 | > 222 µM | 0.095 µM | > 222 µM | –
Cc1cc(C)c(Oc2cc(Nc3ccc(C#N)cc3)ncc2C(=O)NCc2cn(Cc3cccc([N+](=O)[O-])c3)nn2)c(C)c1 | ≥ 156 µM | 0.037 µM | > 156 µM | –
Cc1cc(C)c(Oc2cc(Nc3ccc(C#N)cc3)ncc2C(=O)NCc2cn(Cc3ccccc3C)nn2)c(C)c1 | ≥ 164 µM | 0.077 µM | > 164 µM | –
Cc1cc(C)c(Oc2cc(Nc3ccc(C#N)cc3)ncc2C(=O)NCc2cn(Cc3cccc(Cl)c3)nn2)c(C)c1 | 187 µM | 0.104 µM | > 187 µM | selectivity ratio [3]: < 1; selectivity ratio [4]: 1800
Cc1cc(C)c(Oc2cc(Nc3ccc(C#N)cc3)ncc2C(=O)NCc2cn(CCC#N)nn2)c(C)c1 | 40.1 µM | 0.02 µM | 2.31 µM | selectivity ratio [5]: 158; EC50 [6]: 0.33 µM; EC50 [7]: 0.015 µM; EC50 [8]: 2.24 µM; selectivity ratio [9]: 450; Ratio EC50 [10]: 16.5; EC50 [11]: 0.089 µM; selectivity ratio [12]: 121; selectivity ratio [13]: 2630; Ratio EC50 [14]: 112; Ratio EC50 [15]: 0.8; EC50 [16]: 1.06 µM; selectivity ratio [17]: 38; EC50 [18]: 0.25 µM; Ratio EC50 [19]: 12.5; selectivity ratio [20]: 18; Ratio EC50 [21]: 53; Ratio EC50 [22]: 4.5
CCOC(=O)Cn1cc(CNC(=O)c2cnc(Nc3ccc(C#N)cc3)cc2Oc2c(C)cc(C)cc2C)nn1 | 9.53 µM | 0.653 µM | > 9.53 µM | selectivity ratio [3]: < 1; selectivity ratio [4]: 15
Cc1cc(C)c(Oc2cc(Nc3ccc(C#N)cc3)ncc2C(=O)NCc2cn(Cc3ccccc3[N+](=O)[O-])nn2)c(C)c1 | > 212 µM | 0.057 µM | > 212 µM | –
Cc1cc(C)c(Oc2cc(Nc3ccc(C#N)cc3)ncc2C(=O)NCc2cn(Cc3cccc(F)c3)nn2)c(C)c1 | ≥ 205 µM | 0.079 µM | > 205 µM | –
Cc1cc(C)c(Oc2cc(Nc3ccc(C#N)cc3)ncc2C(=O)NCc2cn(Cc3ccc([N+](=O)[O-])cc3)nn2)c(C)c1 | ≥ 140 µM | 0.04 µM | > 140 µM | –
Cc1cc(C)c(Oc2cc(Nc3ccc(C#N)cc3)ncc2C(=O)NCc2cn(Cc3ccccc3Cl)nn2)c(C)c1 | ≥ 188 µM | 0.104 µM | > 188 µM | –
Cc1cc(C#N)cc(C)c1Oc1nc(Nc2ccc(C#N)cc2)nc(N)c1Br [ETRAVIRINE] | – | – | – | EC50 [6]: 0.005 µM; EC50 [8]: 0.011 µM
Cc1ccc(Cn2cc(CNC(=O)c3cnc(Nc4ccc(C#N)cc4)cc3Oc3c(C)cc(C)cc3C)nn2)cc1 | 165 µM | 0.167 µM | > 165 µM | selectivity ratio [3]: < 1; selectivity ratio [4]: 990
COC(=O)Cn1cc(CNC(=O)c2cnc(Nc3ccc(C#N)cc3)cc2Oc2c(C)cc(C)cc2C)nn1 | 13.8 µM | 1.77 µM | > 13.8 µM | selectivity ratio [3]: < 1; selectivity ratio [4]: 8
Cc1cn([C@H]2C[C@H](N=[N+]=[N-])[C@@H](CO)O2)c(=O)[nH]c1=O [ZIDOVUDINE] | > 7.48 µM | – | 0.011 µM | EC50 [16]: 0.005 µM; EC50 [18]: 0.008 µM
Cc1cccc(Cn2cc(CNC(=O)c3cnc(Nc4ccc(C#N)cc4)cc3Oc3c(C)cc(C)cc3C)nn2)c1 | 114 µM | 0.106 µM | > 114 µM | selectivity ratio [3]: < 1; selectivity ratio [4]: 1070
CC(C)Nc1cccnc1N1CCN(C(=O)c2cc3cc(NS(C)(=O)=O)ccc3[nH]2)CC1 [DELAVIRDINE] | – | 0.038 µM | – | EC50 [6]: 2.27 µM; EC50 [7]: 0.051 µM; EC50 [8]: 0.84 µM; Ratio EC50 [10]: 59.7; EC50 [11]: 2.46 µM; Ratio EC50 [14]: 22.1; Ratio EC50 [15]: 1.3; EC50 [16]: 2.54 µM; EC50 [18]: 3 µM; Ratio EC50 [19]: 78.9; Ratio EC50 [21]: 66.8; Ratio EC50 [22]: 64.7
CCOC(=O)CCn1cc(CNC(=O)c2cnc(Nc3ccc(C#N)cc3)cc2Oc2c(C)cc(C)cc2C)nn1 | 21.5 µM | 0.847 µM | > 21.5 µM | selectivity ratio [3]: < 1; selectivity ratio [4]: 25
Cc1cc(C)c(Oc2cc(Nc3ccc(C#N)cc3)ncc2C(=O)NCc2cn(Cc3cccc(C#N)c3)nn2)c(C)c1 | ≥ 130 µM | 0.025 µM | > 130 µM | –
Cc1cc(C)c(Oc2cc(Nc3ccc(C#N)cc3)ncc2C(=O)NCc2cn(Cc3ccc(Cl)cc3)nn2)c(C)c1 | ≥ 120 µM | 0.194 µM | > 120 µM | –
